In ChEMBL document CHEMBL5344467, “Improving Activity of New Arylurea Agents against Multidrug-Resistant and Biofilm-Producing Staphylococcus epidermidis” (ACS Med Chem Lett, 2024):
≈ marks a conversion by molar mass, not a printed value. Calls of active or inactive are those of the source. The rule behind the calls is not given here.

How the values were obtained:
Cell membrane [1] = assay: Induction of cell membrane permeability Staphylococcus epidermidis clinical isolate 23 assessed as depolarized cells at 0.4 ug/ml by Texas Red-H/FITC-H staining based flow cytometry (reference value: 2.7%); assay type: subcellular; settings: dose 0.4 µg/ml
Procedure, shortened: (§1)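 Membrane potential read by flow cytometry. Bacteria were stained with DiOC2, then exposed to the agent; red fluorescence marks polarized cells and green marks depolarized cells. CCCP served as the positive control and daptomycin as the depolarizing reference at 0.4 μg/mL. Test concentrations were 0.8, 1.6 and 3.125 μg/mL, with a 15 min exposure.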

Cell membrane [2] = assay: Induction of cell membrane permeability Staphylococcus epidermidis clinical isolate 23 assessed as residual polarized cells at 0.4 ug/ml by Texas Red-H/FITC-H staining based flow cytometry (reference value: 69.6%); assay type: subcellular; settings: dose 0.4 µg/ml; procedure, shortened: as §1
Cell membrane [3] = assay: Induction of cell membrane permeability Staphylococcus epidermidis clinical isolate 23 assessed as depolarized cells by Texas Red-H/FITC-H staining based flow cytometry (reference value: 2.7%); assay type: subcellular; procedure, shortened: as §1
Cell membrane [4] = assay: Induction of cell membrane permeability Staphylococcus epidermidis clinical isolate 23 assessed as residual polarized cells by Texas Red-H/FITC-H staining based flow cytometry (reference value: 69.6%); assay type: subcellular; procedure, shortened: as §1
[5] = Selectivity index, ratio of IC50 for rat H9c2 cells to IC50 for human BJ cells; assay type: toxicity; settings: H9c2 cells and BJ cells, read-out: Ratio IC50
[6] = system: Staphylococcus epidermidis; assay: Antibiofilm activity against Staphylococcus epidermidis clinical isolates assessed as eradication of existing biofilms measured after 24 hrs by confocal laser scanning microscopy analysis; assay type: functional
[7] = Selectivity index, ratio of IC50 for cytotoxicity against rat H9c2 cells to MIC for antibacterial activity against multidrug resistant Staphylococcus epidermidis clinical isolates; assay type: toxicity, cell-based; settings: read-out: Selectivity Index
Procedure, shortened: (§2)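 SI is IC50 divided by the mean MIC across clinical multidrug-resistant S. epidermidis isolates (81 strains). IC50 came from an MTT assay after 24 h treatment of H9c2 cardiomyocytes or BJ skin fibroblasts, n = 3. MIC was measured by broth microdilution.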

[8] = system: Staphylococcus epidermidis; assay: Antibiofilm activity against Staphylococcus epidermidis clinical isolates assessed as inhibition of biofilm formation measured after 24 hrs by confocal laser scanning microscopy analysis; assay type: functional
[9] = Selectivity index, ratio of IC50 for cytotoxicity against human BJ cells to MIC for antibacterial activity against multidrug resistant Staphylococcus epidermidis clinical isolates; assay type: toxicity, cell-based; settings: read-out: Selectivity Index; procedure, shortened: as §2
Escherichia coli = assay: Antibacterial activity against Escherichia coli ATCC 25922 assessed as inhibition of bacterial growth by broth microdilution method; assay type: functional
Pseudomonas aeruginosa = assay: Antibacterial activity against Pseudomonas aeruginosa ATCC 27853 assessed as inhibition of bacterial growth by broth microdilution method; assay type: functional
Acinetobacter baumannii = assay: Antibacterial activity against Acinetobacter baumannii ATCC 19606 assessed as inhibition of bacterial growth by broth microdilution method; assay type: functional
[10] = system: Staphylococcus epidermidis; assay: Antibacterial activity against multidrug-resistant and biofilm producer Staphylococcus epidermidis ATCC 35984 assessed as inhibition of bacterial growth by broth microdilution method; assay type: functional
Procedure, shortened: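 Preliminary MIC screen by broth microdilution against three reference strains (methicillin-susceptible, multidrug-resistant/biofilm-producing S. epidermidis, and biofilm-producing S. aureus); MIC reported in μg/mL.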

Cell membrane [11] = assay: Induction of cell membrane permeability Staphylococcus epidermidis clinical isolate 23 assessed as residual polarized cells at 1.6 ug/ml by Texas Red-H/FITC-H staining based flow cytometry (reference value: 69.6%); assay type: subcellular; settings: dose 1.6 µg/ml
Procedure, shortened: (§3)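 Cells stained with DiOC2, then exposed to test agent (0.8, 1.6, 3.125 μg/mL tested); CCCP positive control, daptomycin 0.4 μg/mL reference depolarizer, DiOC2-only negative control. Membrane potential read by flow cytometry as red (polarized) versus green (depolarized) cell populations; depolarization assessed within 15 min.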

Cell membrane [12] = assay: Induction of cell membrane permeability Staphylococcus epidermidis clinical isolate 23 assessed as residual polarized cells at 0.8 ug/ml by Texas Red-H/FITC-H staining based flow cytometry (reference value: 69.6%); assay type: subcellular; settings: dose 0.8 µg/ml
Procedure, shortened: (§4)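 Clinical S. epidermidis no. 23 cells were first stained with DiOC2, then treated with compound. Membrane potential was read by flow cytometry within 15 min: red marks polarized cells, green marks depolarized cells. Controls were DiOC2-only cells (negative), CCCP (positive), and daptomycin at 0.4 μg/mL as a depolarizing reference.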

Cell membrane [13] = assay: Induction of cell membrane permeability Staphylococcus epidermidis clinical isolate 23 assessed as depolarized cells at 0.8 ug/ml by Texas Red-H/FITC-H staining based flow cytometry (reference value: 2.7%); assay type: subcellular; settings: dose 0.8 µg/ml; procedure, shortened: as §4
Cell membrane [14] = assay: Induction of cell membrane permeability Staphylococcus epidermidis clinical isolate 23 assessed as depolarized cells at 3.125 ug/ml by Texas Red-H/FITC-H staining based flow cytometry (reference value: 2.7%); assay type: subcellular; settings: dose 3.125 µg/ml; procedure, shortened: as §4
[15] = system: Staphylococcus epidermidis; assay: Bacteriostatic activity Staphylococcus epidermidis clinical isolate 44 at 0.4 to 25 ug/ml measured upto 1000 mins by broth microdilution method; assay type: functional, organism-based; settings: dose 0.4-25 µg/ml
[16] = system: Staphylococcus epidermidis; assay: Antibiofilm activity against Staphylococcus epidermidis clinical isolate 25 assessed as inhibition of biofilm formation measured after 24 hrs by confocal laser scanning microscopy analysis; assay type: functional
Procedure, shortened: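 Clinical S. epidermidis strain no. 25 biofilm exposed to compound for 24 h, stained with FilmTracer SYPRO Ruby biofilm matrix stain, and imaged by confocal microscopy. Untreated compact biofilm served as control.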

Cell membrane [17] = assay: Induction of cell membrane permeability Staphylococcus epidermidis clinical isolate 23 assessed as depolarized cells at 1.6 ug/ml by Texas Red-H/FITC-H staining based flow cytometry (reference value: 2.7%); assay type: subcellular; settings: dose 1.6 µg/ml; procedure, shortened: as §3

SMILES: CCCCCCCCCC(=O)N[C@@H](Cc1c[nH]c2ccccc12)C(=O)N[C@H](CC(N)=O)C(=O)N[C@@H](CC(=O)O)C(=O)N[C@@H]1C(=O)NCC(=O)N[C@@H](CCCN)C(=O)N[C@@H](CC(=O)O)C(=O)N[C@H](C)C(=O)N[C@@H](CC(=O)O)C(=O)NCC(=O)N[C@H](CO)C(=O)N[C@@H]([C@H](C)CC(=O)O)C(=O)N[C@@H](CC(=O)c2ccccc2N)C(=O)O[C@@H]1C
- Activity (Cell membrane [1]): 7.2%
- Activity (Cell membrane [2]): 1.3%

SMILES: N#CC(C#N)=NNc1cccc(Cl)c1
- Activity (Cell membrane [3]): 73.4%
- Activity (Cell membrane [4]): 0.1%

SMILES: O=S(=O)(NC1CCN(CCC(Oc2ccc(C(F)(F)F)cc2)c2ccccc2)CC1)c1cccc(Cl)c1 (racemic)
- selectivity ratio [5]: 2
- MBEC90 [6]: >=125 ug ml-1
- selectivity ratio [7]: 0.7
- MBIC90 [8]: >=125 ug ml-1
- selectivity ratio [9]: 0.4

SMILES: O=S(=O)(NC1CCN(CCC(Oc2ccc(C(F)(F)F)cc2)c2cccs2)CC1)c1cccc(Cl)c1 (racemic)
- selectivity ratio [5]: 2
- MBEC90 [6]: >=125 ug ml-1
- selectivity ratio [7]: 2.8
- MBIC90 [8]: >=125 ug ml-1
- selectivity ratio [9]: 1

SMILES: O=S(=O)(NC1CCN(CCC(Oc2cccc(C(F)(F)F)c2)c2ccccc2)CC1)c1cccc(Cl)c1 (racemic)
- MIC (Escherichia coli): ≥ 25 µg/mL
- MIC (Pseudomonas aeruginosa): ≥ 25 µg/mL
- MIC (Acinetobacter baumannii): ≥ 25 µg/mL

SMILES: O=S(=O)(NC1CCN(CCC(Oc2ccc(C(F)(F)F)cc2)c2cccs2)CC1)c1cccc(C(F)(F)F)c1 (racemic)
- MIC [10]: 0.2 µg/mL (≈ 0.337 µM)

SMILES: O=C(Nc1cccc(Cl)c1)NC1CCN(CCC(Oc2ccc(C(F)(F)F)cc2)c2cccs2)CC1 (racemic)
- Activity (Cell membrane [11]): 1.9%
- selectivity ratio [5]: 2
- Activity (Cell membrane [12]): 43.5%
- MBEC90 [6]: 31.25 µg/mL
- selectivity ratio [7]: 15.3
- Activity (Cell membrane [13]): 34.7%
- MBIC90 [8]: 31.25 µg/mL
- Activity (Cell membrane [14]): 55.2%
- Activity [15]: Active
- MBIC [16]: 7.8 µg/mL
- Activity (Cell membrane [17]): 72.4%
- MIC (Escherichia coli): > 50 µg/mL
- selectivity ratio [9]: 7.5
- MIC (Pseudomonas aeruginosa): > 50 µg/mL
- MIC (Acinetobacter baumannii): > 50 µg/mL

SMILES: O=S(=O)(NC1CCN(CCC(Oc2ccc(C(F)(F)F)cc2)c2cccs2)CC1)c1cccc(Br)c1 (racemic)
- MIC [10]: 0.4 µg/mL (≈ 0.663 µM)

SMILES: CC(=O)NC[C@H]1CN(c2ccc(N3CCOCC3)c(F)c2)C(=O)O1 [LINEZOLID]
- MBEC90 [6]: 50 µg/mL
- selectivity ratio [7]: 7.3
- MBIC90 [8]: 50 µg/mL
- Activity [15]: Active
